ChEMBL document CHEMBL1135785, “N-[(2-Sulfo)-9-fluorenylmethoxycarbonyl](3)-gentamicin C(1) is a long-acting prodrug derivative” (J Med Chem, 2002)

Legend:
[1] = Half life after i.v. administration to rat; format: ADME, organism-based; details: in vivo, iv
Method in brief: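 Rats (n = 4 per group) received 1 μmol/rat intravenously in 0.2 mL PBS, pH 7.4. Tail blood was sampled at several time points. Immunoreactive gentamicin was measured by fluorescence polarization immunoassay, with each point the mean of four rats. Circulating half-life was taken from the decline phase.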

Albumin [2] = target: T1, Albumin (Homo sapiens, UniProt P02768); assay: The compound was evaluated for pharmacokinetic parameters Serum albumin associating affinity
[3] = The compound was evaluated for pharmacokinetic parameters HSA associating affinity; format: ADME; details: human
Method in brief: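 Human serum albumin (11.4 μM) in 0.05 M HEPES, pH 6.7, preincubated 10 min with or without rising conjugate concentrations. p-Nitrophenyl acetate (PNPA) then added to 1 mM final. Absorbance read at 410 nm 60 min later. IC50 calculated for inhibition of HSA-evoked PNPA hydrolysis, then converted to Kd estimates. FMS-L-serine served as internal standard.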

[4] = Half life for hydrolysis of the compound; format: ADME
Method in brief: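 Conjugate was incubated in 0.1 M NaHCO3, pH 8.5, at 37 °C. Aliquots were withdrawn over time and assayed with TNBS for the appearance of free amino groups to give the FMS hydrolysis half-life.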

Albumin [5] = target: T1, Albumin; assay: The compound was evaluated for albumin associating affinity along with 3.0 M of FMS
Method in brief: (§1)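 Albumin affinity was inferred from the PNPA esterase assay. HSA (11.4 μM, 0.05 M HEPES, pH 6.7) was preincubated 10 min with graded conjugate concentrations, then given 1 mM PNPA (final). A410 was read at 60 min. The resulting IC50 values were converted to Kd estimates.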

Albumin [6] = target: T1, Albumin; assay: The compound was evaluated for albumin associating affinity 0.7 M of FMS; method in brief: as §1
Albumin [7] = target: T1, Albumin; assay: The compound was evaluated for albumin associating affinity along with 1.3 M of FMS; method in brief: as §1
Albumin [8] = target: T1, Albumin; assay: The compound was evaluated for albumin associating affinity along with 2.1 M of FMS; method in brief: as §1
Escherichia coli [9] = assay: Potency for its ability to inhibit replication of Escherichia coli; format: functional
Method in brief: (§2)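 Antibacterial potency was measured as inhibition of Escherichia coli replication, expressed as half-maximal inhibitory concentration and as percent of native gentamicin activity.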

Escherichia coli [10] = assay: The compound was evaluated for its ability to inhibit replication of Escherichia coli; format: functional, organism-based; method in brief: as §2
Albumin [11] = target: T1, Albumin; assay: Evaluated for inhibition of Serum albumin evoked PNPA hydrolysis in presence of 2.1 M of FMS; format: functional
Method in brief: (§3)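 Human serum albumin (11.4 μM) in 0.05 M HEPES, pH 6.7, was preincubated for 10 min with or without increasing concentrations of each FMS-gentamicin conjugate. PNPA was then added to a final 1 mM. Absorbance at 410 nm was read 60 min later, and IC50 was calculated for inhibition of HSA-evoked PNPA hydrolysis.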

Albumin [12] = target: T1, Albumin; assay: Evaluated for inhibition of Serum albumin evoked PNPA hydrolysis in presence of 3.0 M of FMS; format: functional; method in brief: as §3
Albumin [13] = target: T1, Albumin; assay: Evaluated for inhibition of Serum albumin evoked PNPA hydrolysis in presence of 0.7 M of FMS; format: functional; method in brief: as §3
Albumin [14] = target: T1, Albumin; assay: Evaluated for inhibition of Serum albumin evoked PNPA hydrolysis in presence of 1.3 M of FMS; format: functional; method in brief: as §3

T1 sequence (P02768 whole entry): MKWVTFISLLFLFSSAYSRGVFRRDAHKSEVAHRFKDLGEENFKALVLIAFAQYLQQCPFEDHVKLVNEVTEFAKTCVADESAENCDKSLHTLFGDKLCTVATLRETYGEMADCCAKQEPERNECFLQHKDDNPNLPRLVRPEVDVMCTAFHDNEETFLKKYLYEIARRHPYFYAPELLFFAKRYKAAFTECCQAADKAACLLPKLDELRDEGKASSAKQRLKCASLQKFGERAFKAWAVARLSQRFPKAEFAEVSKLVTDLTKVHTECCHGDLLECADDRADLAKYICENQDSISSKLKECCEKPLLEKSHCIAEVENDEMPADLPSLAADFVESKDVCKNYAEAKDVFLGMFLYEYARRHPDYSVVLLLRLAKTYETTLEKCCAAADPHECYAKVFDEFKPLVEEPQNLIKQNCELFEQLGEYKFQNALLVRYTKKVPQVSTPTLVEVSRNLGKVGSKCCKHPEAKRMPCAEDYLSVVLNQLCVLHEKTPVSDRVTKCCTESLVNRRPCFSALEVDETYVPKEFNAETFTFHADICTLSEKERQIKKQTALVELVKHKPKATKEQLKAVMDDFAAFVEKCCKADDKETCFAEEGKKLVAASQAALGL

## CNC(C)[C@H]1CCC(N)[C@@H](O[C@@H]2C(N)C[C@@H](NC(=O)OCC3c4ccccc4-c4ccc(S(=O)(=O)O)cc43)C(O[C@H]3OC[C@](C)(O)C(NC)[C@@H]3O)[C@@H]2O)O1 (stereo partly specified)
[1]
  half-life: 1.3 h
Albumin [2]
  Kd: 20 µM

## CNC(C)[C@H]1CCC(NC(=O)OCC2c3ccccc3-c3ccc(S(=O)(=O)O)cc32)[C@@H](O[C@@H]2C(NC(=O)OCC3c4ccccc4-c4ccc(S(=O)(=O)O)cc43)C[C@@H](NC(=O)OCC3c4ccccc4-c4ccc(S(=O)(=O)O)cc43)C(O[C@H]3OC[C@](C)(O)C(NC)[C@@H]3O)[C@@H]2O)O1 (stereo partly specified)
[1]
  half-life: 3.8 h
[3]
  Ka: 131000 M⁻¹
[4]
  half-life: 8 h
Albumin [5]
  Kd: 7.6 µM
Albumin [6]
  Kd: 32 µM
Albumin [7]
  Kd: 17.2 µM
Albumin [8]
  Kd: 9.2 µM
Escherichia coli [9]
  Potency: <1%
Escherichia coli [10]
  IC50: 24 µM
Albumin [11]
  IC50: 23 µM
Albumin [12]
  IC50: 19 µM
Albumin [13]
  IC50: 80 µM
Albumin [14]
  IC50: 43 µM

## CNC(C)[C@H]1CCC(N)[C@@H](O[C@@H]2C(NC(=O)OCC3c4ccccc4-c4ccc(S(=O)(=O)O)cc43)C[C@@H](NC(=O)OCC3c4ccccc4-c4ccc(S(=O)(=O)O)cc43)C(O[C@H]3OC[C@](C)(O)C(NC)[C@@H]3O)[C@@H]2O)O1 (stereo partly specified)
Albumin [2]
  Kd: 9.2 µM
